Experimental data taken from PubChem BioAssay AID624109 (Broad Institute, 2012).
Inconclusive results are not listed. Calls of active or inactive are those of the source.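 How the source made its calls: active means curve reaches the -35% threshold at a concentration no more than twice the top valid dose, in duplicate at both wavelengths; inconclusive means no clear call, values can overlap the other calls; inactive means the rest, including effects opposite to the expected decrease.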

Test: inhibition of P. aeruginosa growth with EDDHA – absorbance 405 nm, dry powder, set 6, dose response (AID 624109)
Conditions: hits give low values; at 0.056 µM unless noted
How it was run: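 System: P. aeruginosa ATCC 15692 bacteria. Input: final OD600 0.0000005 inoculum. Medium: succinate M9 medium at pH 7.0 with iron chelator EDDHA. Probe or stimulus: 2 µM EDDHA final. Timing: bacterial growth with compound for 24-30 h at 37 °C.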
For `N#CC1c2ccc(Cl)cc2CCc2cccnc21` (centres undefined), the max activity was -36.3% [at 4.6 µM] (inactive). In the case of `CCCCC(C#N)c1ccc(Cl)cc1` (centres undefined), the max activity is reported as -39.1% [at 0.16 µM] (inactive). With `N#Cc1cccc(C(C#N)c2ccc(F)cc2)n1` (centres undefined) the max activity was 19% [at 0.0195 µM] (inactive). With `Clc1ccc(C(c2cccc(Cl)n2)c2nn[nH]n2)cc1` (centres undefined) the max activity was 10.4% [at 13.5 µM] (inactive). With `CCCCC(C#N)c1ccc(F)cc1` (centres undefined) the max activity was -50.3% [at 1.5 µM] (inactive). With `CCCCC(C#N)c1ccccn1` (centres undefined) the max activity was 1.07% [at 120 µM] (inactive). For `COCCC(C#N)c1ccc(F)cc1` (centres undefined), the max activity was -46.3% [at 0.5 µM] (inactive). In the case of `COCCC(C#N)c1ccc(Cl)cc1` (centres undefined), the max activity is reported as -41.4% (inactive). In the case of `N#CC(c1ccc(Cl)cc1)c1ccccn1` (centres undefined), the max activity is reported as -55.2% (inactive). With `N#CC(c1ccc(F)cc1)c1cccc(Cl)n1` (centres undefined) the max activity was -43.2% [at 0.16 µM] (inactive). For `CCCCC(C#N)c1ccc(Cl)cn1` (centres undefined), the max activity was -57.2% (inactive). With `CCCCC(C#N)c1ccc(F)cn1` (centres undefined) the max activity was -30.6% [at 0.5 µM] (inactive). With `COCCNC(C#N)c1ccc(Cl)cc1` (centres undefined) the max activity was -29.7% [at 4.6 µM] (inactive). In the case of `CN(C)CCCC(C#N)c1ccc(Cl)cc1` (centres undefined), the max activity is reported as -33.4% (inactive).
